Measured values: ChEMBL document CHEMBL3612002, “Identification of A Novel Small-Molecule Binding Site of the Fat Mass and Obesity Associated Protein (FTO)” (J Med Chem, 2015)
Calls of active or inactive are those of the source. No cut-off for these calls is given here.

Assays:
[1] = target: T1, Alpha-ketoglutarate-dependent dioxygenase FTO (Homo sapiens, UniProt Q9C0B1); assay: Inhibition of FTO (unknown origin) (31 to 505 residues) expressed in Escherichia coli BL21 (DE3) cells assessed as reduction in 3-meT substrate demethylation by measuring demethylation ratio at 80 uM incubated for 17 hrs at 16 degC by HPLC method; design: scale not given: the % may be the effect or the level left
Method in brief: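 Preliminary screen with FTO and 3meT substrate (0.1 mg/mL stock) in MES, FeSO4, αKG and L-ascorbate; inhibitor added from a 4 mM DMSO stock, with DMSO alone as control. Incubated 17 h at 16 °C, centrifuged, then analysed by C18 reverse-phase HPLC (water/methanol gradient). Demethylated fraction of substrate reported.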
Target sequence in this assay (Q9C0B1 whole entry, looked up, the tested form may be a part): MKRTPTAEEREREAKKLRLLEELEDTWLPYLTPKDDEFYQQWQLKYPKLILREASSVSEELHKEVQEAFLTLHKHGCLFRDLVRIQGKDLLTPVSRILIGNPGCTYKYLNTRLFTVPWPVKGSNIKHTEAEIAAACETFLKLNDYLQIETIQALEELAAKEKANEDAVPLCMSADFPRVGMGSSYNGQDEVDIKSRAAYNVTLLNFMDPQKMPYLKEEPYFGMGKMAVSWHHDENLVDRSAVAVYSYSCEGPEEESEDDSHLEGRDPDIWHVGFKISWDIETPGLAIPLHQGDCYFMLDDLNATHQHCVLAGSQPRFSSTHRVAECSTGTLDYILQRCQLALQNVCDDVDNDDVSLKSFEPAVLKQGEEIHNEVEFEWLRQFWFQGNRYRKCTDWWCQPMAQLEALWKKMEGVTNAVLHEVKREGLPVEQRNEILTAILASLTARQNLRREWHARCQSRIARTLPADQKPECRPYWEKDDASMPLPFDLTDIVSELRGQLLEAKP

[2] = target: T1, Alpha-ketoglutarate-dependent dioxygenase FTO; assay: Binding affinity to FTO (unknown origin) (31 to 505 residues) expressed in Escherichia coli BL21 (DE3) by ITC method
Method in brief: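 ITC at 25 °C. Cell contained 140 μM FTO (residues 31–505, His/Ni-resin and ion-exchange purified from E. coli BL21(DE3) after IPTG induction) in 25 mM HEPES pH 7.5, 100 mM NaCl, 10 mM β-mercaptoethanol, 10% DMSO. Titrant was the same buffer with 1.5 mM ligand, given as one 0.4 μL then 2.0 μL injections every 150 s at 750 rpm. Buffer-only dilution heats subtracted before fitting Kd.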
Target sequence in this assay (Q9C0B1 whole entry, the tested form may be a part): as the sequence (Q9C0B1 whole entry, looked up, the tested form may be a part) above

[3] = target: Alpha-ketoglutarate-dependent dioxygenase FTO (Mus musculus) (UniProt Q8BGW1); assay: Inhibition of FTO in mouse 3T3L1 cells increase in […] m6A modified mRNA levels at 10 uM incubated for 48 hrs by dot blot method; assay type: cell-based; conditions: 3T3-L1
Chain of Alpha-ketoglutarate-dependent dioxygenase FTO (Mus musculus) (Q8BGW1 whole entry): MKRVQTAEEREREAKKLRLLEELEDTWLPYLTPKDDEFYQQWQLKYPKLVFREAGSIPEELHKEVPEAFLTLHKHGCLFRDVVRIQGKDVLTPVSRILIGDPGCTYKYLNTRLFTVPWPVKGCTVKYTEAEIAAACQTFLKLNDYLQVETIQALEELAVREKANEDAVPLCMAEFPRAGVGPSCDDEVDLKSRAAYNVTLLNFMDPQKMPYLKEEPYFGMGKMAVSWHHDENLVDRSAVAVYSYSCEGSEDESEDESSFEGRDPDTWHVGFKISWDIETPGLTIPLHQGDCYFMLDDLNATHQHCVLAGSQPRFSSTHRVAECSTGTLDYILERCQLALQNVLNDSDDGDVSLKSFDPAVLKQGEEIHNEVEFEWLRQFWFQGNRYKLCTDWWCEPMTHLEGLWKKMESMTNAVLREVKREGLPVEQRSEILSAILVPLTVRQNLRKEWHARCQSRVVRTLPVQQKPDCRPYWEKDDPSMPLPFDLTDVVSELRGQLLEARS
Method in brief: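 3T3-L1 preadipocytes stably transfected with empty pcDNA3.1, WT-FTO or R96Q-FTO were grown in high-glucose DMEM/10% FBS. Post-confluent cells were differentiated 48 h with insulin, dexamethasone and IBMX, then given 10 μM compound plus insulin for 48 h. mRNA m6A was quantified as relative integrated optical density; mean ± SEM, n = 4.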

[4] = test system: Alpha-ketoglutarate-dependent dioxygenase FTO (Homo sapiens), Q9C0B1 [R96Q]; conditions: 3T3-L1, 10 uM
Chain of Alpha-ketoglutarate-dependent dioxygenase FTO (Homo sapiens), Q9C0B1 [R96Q] (Q9C0B1 whole entry R96Q): as the sequence (Q9C0B1 whole entry, looked up, the tested form may be a part) above, with R96Q counted along it

[5] = target: T1, Alpha-ketoglutarate-dependent dioxygenase FTO; conditions: BL21-DE3, 80 uM
Target sequence in this assay (Q9C0B1 whole entry, looked up, the tested form may be a part): as the sequence (Q9C0B1 whole entry, looked up, the tested form may be a part) above

[6] = target: T1, Alpha-ketoglutarate-dependent dioxygenase FTO; assay: biochemical
Target sequence in this assay (Q9C0B1 whole entry, the tested form may be a part): as the sequence (Q9C0B1 whole entry, looked up, the tested form may be a part) above

[7] = Cytotoxicity against mouse 3T3L1 cells assessed as effect on cell morphology at 1 to 20 uM incubated for 8 days; assay type: cell-based; conditions: 3t3-l1, 192 h
Method in brief: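 3T3-L1 preadipocytes were exposed to 1, 10 or 20 μM for 8 days. Cell health was judged from morphology.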

[8] = target: T1, Alpha-ketoglutarate-dependent dioxygenase FTO; conditions: 3T3-L1, 10 uM
Target sequence in this assay (Q9C0B1 whole entry, looked up, the tested form may be a part): as above

| Structure (SMILES) | Activity [1] [%] | other results |
| --- | --- | --- |
| O=C(Nc1cc(Cl)c(O)cc1O)C1(c2cc(C(F)(F)F)cc(C(F)(F)F)c2)CCC1 | 61.9 | – |
| O=C(Nc1cc(Cl)c(O)cc1O)C1(c2c(F)cccc2F)CCC1 | 15.2 | – |
| O=C(Nc1cc(Cl)c(O)cc1O)C1(c2cccc(C(F)(F)F)c2)CCC1 | 29.8 | – |
| O=C(Nc1cc(Cl)c(O)cc1O)C1(c2cccc(Br)c2)CCC1 | 18.7 | – |
| O=C(Nc1cc(Cl)c(O)cc1O)C1(c2ccccc2Cl)CCC1 | 16.9 | – |
| O=C(Nc1cc(Cl)c(O)cc1O)C1(c2cccc3ccccc23)CCC1 | 39 | – |
| O=C(Nc1cc(Cl)c(O)cc1O)C1(c2ccccc2Br)CCC1 | 21.6 | – |
| O=C(Nc1cc(Cl)c(O)cc1O)C1(c2c(Cl)cccc2Cl)CCC1 | 15.4 | – |
| O=C(Nc1cc(Cl)c(O)cc1O)C1(c2ccc3ccccc3c2)CCC1 | 18.4 | – |
| CCCCc1cccc(C2(C(=O)Nc3cc(Cl)c(O)cc3O)CCC2)c1 | 18.2 | – |
| O=C(Nc1cc(Cl)c(O)cc1O)C1(c2cccc(O)c2)CCC1 | 25.8 | – |
| O=C(Nc1cc(Cl)c(O)cc1O)C1(c2cccc(Oc3ccccc3)c2)CCC1 | 17.3 | – |

More lines, main results first:

| Activity [1] [%] | Structure (SMILES) | other results |
| --- | --- | --- |
| 46.9 | O=C(Nc1cc(Cl)c(O)cc1O)C1(c2ccc([N+](=O)[O-])cc2)CCC1 | – |
| 14.4 | O=C(Nc1cc(Cl)c(O)cc1O)C1(c2ccccc2)CCC1 | Kd [2]: 13 µM; inhibition [3]: Active; inhibition [4]: Active; inhibition [5]: Dose-dependent effect; IC50 [6]: 4.95 µM; Activity [7]: Non-toxic; inhibition [8]: Active |
| 31.3 | O=C(Nc1cc(Cl)c(O)cc1O)C1(c2ccc(Br)cc2)CCC1 | – |
| 29.2 | O=C(Nc1cc(Cl)c(O)cc1O)C1(c2ccc(Cl)cc2)CCC1 | – |
| 22.2 | CCCCc1ccc(C2(C(=O)Nc3cc(Cl)c(O)cc3O)CCC2)cc1 | – |
| 26.1 | O=C(Nc1cc(Cl)c(O)cc1O)C1(c2ccc([N+](=O)[O-])cc2[N+](=O)[O-])CCC1 | – |
| 16.9 | O=C(Nc1cc(Cl)c(O)cc1O)C1(c2cccc(Cl)c2)CCC1 | – |
| 17.8 | O=C(Nc1cc(Cl)c(O)cc1O)C1(c2ccc(O)cc2)CCC1 | – |
